Kir21 block = Kir2.1 (mouse) channel inhibition; B-score at 10 µM; 310,000 tested, 0.85% active; HEK293-Kir2.1, FluxOR thallium flux fluorescence; active compounds read low; P35561;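 active = fluorescence ratio B-score at or below minus 3 SD of library scores, with starting-brightness B-score within 2 SD, cut at about -4.2 in these data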;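 note: channel flux triggered by added potassium and thallium sulfate stimulus; B-score of peak minus minimum fluorescence over baseline after thallium stimulus; more negative B-score means stronger Kir2.1 block with less thallium influx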
TRPC4 act = activators of mouse TRPC4 channel. 310,000 tested, 0.49% active. B-score at 10 µM. HEK293 TRPC4beta/mu-opioid, Fluo4 calcium fluorescence; active compounds read high. AID 2237;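 active = B-score above 5 SD of library B-scores, and initial fluorescence ratio not above library mean plus 5 SD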;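 note: positive B-score marks a calcium rise read as TRPC4 activation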
Target sequence (Q9QUQ5 whole entry, looked up): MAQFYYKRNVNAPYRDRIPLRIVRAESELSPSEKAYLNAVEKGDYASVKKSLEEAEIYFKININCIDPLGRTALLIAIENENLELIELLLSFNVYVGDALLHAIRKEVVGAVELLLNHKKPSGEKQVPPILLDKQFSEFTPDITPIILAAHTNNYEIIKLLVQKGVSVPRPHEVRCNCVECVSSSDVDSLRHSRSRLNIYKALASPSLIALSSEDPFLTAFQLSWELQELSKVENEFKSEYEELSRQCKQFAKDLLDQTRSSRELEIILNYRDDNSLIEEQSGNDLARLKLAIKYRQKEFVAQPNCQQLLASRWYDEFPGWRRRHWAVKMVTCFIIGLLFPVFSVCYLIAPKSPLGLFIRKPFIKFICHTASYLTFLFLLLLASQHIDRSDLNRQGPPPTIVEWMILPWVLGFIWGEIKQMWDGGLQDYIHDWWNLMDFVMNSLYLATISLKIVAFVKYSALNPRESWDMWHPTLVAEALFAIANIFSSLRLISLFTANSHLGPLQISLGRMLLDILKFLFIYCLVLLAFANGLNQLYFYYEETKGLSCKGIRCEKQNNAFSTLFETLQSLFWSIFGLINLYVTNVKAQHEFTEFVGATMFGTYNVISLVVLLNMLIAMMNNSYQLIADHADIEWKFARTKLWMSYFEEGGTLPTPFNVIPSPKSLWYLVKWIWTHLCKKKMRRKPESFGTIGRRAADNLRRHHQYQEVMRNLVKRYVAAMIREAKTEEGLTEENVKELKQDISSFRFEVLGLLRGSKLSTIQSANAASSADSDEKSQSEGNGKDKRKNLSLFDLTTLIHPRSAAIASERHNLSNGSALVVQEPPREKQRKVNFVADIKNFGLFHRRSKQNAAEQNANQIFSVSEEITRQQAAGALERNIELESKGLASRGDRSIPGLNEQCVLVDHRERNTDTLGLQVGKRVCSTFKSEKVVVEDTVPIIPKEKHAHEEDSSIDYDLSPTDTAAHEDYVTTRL
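Material: TRPC4beta and mu-opioid receptor HEK293 stable cells | Incubation: 45 min room-temperature Fluo4 loading, 110 s read | Detection: Kinetic Fluo4 calcium fluorescence | Measure: Integrated baseline-normalised fluorescence ratio, converted to per-well B score | Benchmarks: Low control buffer alone, high control maximal DAMGO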
TRPC4 PAM = allosteric potentiators of mouse TRPC4 channel | HEK293 TRPC4beta/mu-opioid, DAMGO EC20, Fluo-4 Ca2+ flux; active compounds read high | B-score at 10 µM | 310,000 tested, 0.42% active | AID 2227;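 active = B-score of calcium response area above 5 SD of library B-scores, with initial fluorescence ratio within 5 SD of library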;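 note: B-score of integrated fluorescence ratio over time as area under calcium response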
TRPC6 inh = inhibitors of mouse TRPC6 channel. Q61143. HEK293-TRPC6, membrane potential dye, ACh-evoked depolarization; active compounds read low. B-score at 10 µM. 310,000 tested, 1.1% active;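 active = B-score under library mean minus 3 SD, initial fluorescence not abnormally high, positive integrated signal ratio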;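 note: B-score derived from integrated fluorescence ratio over the kinetic read; more negative B-score means stronger inhibition of depolarization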
TRPC4 inh = TRPC4 (mouse) channel inhibition | 300,000 tested, 0.39% active | B-score at 10 µM | HEK293 TRPC4beta/mu-opioid, DAMGO-evoked Fluo4 calcium flux; active compounds read low;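 active = B-score over 3 SD under the library average, no early fluorescence shift, positive overall ratio signal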
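Assay system: Stable TRPC4beta/mu-opioid receptor HEK293 cells | Reagent: DAMGO in two steps, submaximal then maximal | Compound dosing: Single concentration per test compound | Signal: Fluo4 Ca2+ flux fluorescence | Evaluation: Per-well B score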
TRPC6 act = mouse TRPC6 channel activation; B-score at 10 µM; HEK293-TRPC6 membrane potential dye fluorescence; active compounds read high; 310,000 tested, 0.13% active; Q61143;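 active = B-score of the integrated fluorescence ratio above library mean plus 3 SD, and starting fluorescence ratio within library mean plus 5 SD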;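 note: higher score means more depolarization so channel activation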
Active calls of the source: *; i = inactive. This is a sample that favours compounds with a hit; in the whole collection about 2.9% have one here.

SMILES	Kir21 block	TRPC4 act	TRPC4 PAM	TRPC6 inh	TRPC4 inh	TRPC6 act
Cc1ccc2nc(-c3ccccn3)c(NC3CCCC3)n2c1	-0.65	i	i	i	-6*	i
COc1cc(-c2nc(C(F)(F)F)c(OC)o2)cc(OC)c1OC	-0.69	i	i	i	i	i
Cc1cc(C)cc(NC(=O)C2CC3CCC2C3)c1 (centres undefined)	0.41	i	i	i	i	i
Cc1nnc(SCCn2c(N3CCC(C)CC3)nc3c2c(=O)[nH]c(=O)n3C)s1	-0.02	i	i	i	i	i
COc1ccc(Nc2nc(NCC3CCCO3)nc(N)c2[N+](=O)[O-])cc1 (centres undefined)	0.73	i	i	i	i	i
OCc1nc2ccccc2n1CCOc1ccccc1	0.52	i	i	i	-6*	i
COc1ccc(S(=O)(=O)N(C)CC(=O)NCc2ccccn2)cc1	0.27	i	i	i	i	i
CCc1nc2ccc(C(=O)N3CCN(c4ccccc4)CC3)cc2nc1CC	0.04	i	i	i	i	i
COCCCN1C(=O)c2[nH]nc(-c3ccccc3O)c2C1c1ccc(Cl)cc1 (centres undefined)	0.08	i	13*	i	i	i
O=c1c2ccccc2[nH]c(=S)n1CCN1CCN(Cc2ccccc2)CC1	-0.11	i	i	i	-6*	i
Cn1c(-c2cccc3ccccc23)n[nH]c1=S	-0.19	102*	i	i	i	i
Cc1ccc(S(=O)(=O)c2ncccc2N)cc1	-0.42	i	i	i	i	i
COc1cc(Cl)c(C)cc1NC(=O)Cc1cccs1	-1.8	i	i	i	i	i
COc1ccccc1NC(=O)C1(c2ccccc2)CCCC1	-1.5	i	13*	i	i	i
C#CCNC(=O)C1=C[C@@H](c2ccccc2)C[C@@H](OCc2ccc(CO)cc2)O1	-5.6*	i	i	i	i	i
COc1ccccc1N1CCN(CC(=O)Nc2nccs2)CC1	-0.43	i	i	i	i	i
Cc1cc(C)c(OCCCCCn2ccnc2)c(C)c1	-1.4	i	i	i	i	i
Cc1nn(C)c(Cl)c1CN1CCCC(CCC(=O)NCc2ccccc2F)C1 (centres undefined)	-0.42	i	i	i	i	i
Cc1[nH]c2ccc(Br)cc2c(=O)c1CN1CCCCC1	-0.19	i	10*	i	i	i
COc1ccc(C(CCNCc2ccccc2)c2ccc(F)cc2)cc1 (centres undefined)	-12*	i	i	i	i	i
C=CCn1c(SCCCc2ccccc2)nc2c1c(=O)[nH]c(=O)n2C	0.2	i	i	i	i	i
O=C(CSCc1ccccc1Br)NC1CC1	0.74	i	i	i	i	i
CCCCn1c(CCC)nc([N+](=O)[O-])c1Sc1ccc(Cl)cn1	-4.8*	i	i	i	i	i
COc1cc(-c2n[nH]c(=S)n2C(C)c2ccccc2)cc(OC)c1OC (centres undefined)	-4.3*	i	i	i	i	i
COc1ccccc1OCC(=O)Nc1ccc(Cl)cc1	0.71	i	i	i	-7*	i
SMILES	Kir21 block	TRPC4 act	TRPC4 PAM	TRPC6 inh	TRPC4 inh	TRPC6 act
CC(C)[C@H](NC(=O)OC(C)(C)C)c1nnc(S(=O)(=O)Cc2c(F)cccc2Cl)o1	-4.4*	i	i	i	i	i
Cc1cccc(N(Cc2ccccc2)C(=O)CSC(C)C(=O)Nc2cc(C)on2)c1 (centres undefined)	-1.4	i	i	i	-6*	i
COc1ccc(CNCCC(c2ccc(F)cc2)c2ccc(OC(C)C)cc2)cc1OC (centres undefined)	-9*	46*	i	i	i	i
CNCC(=O)N1CCN(c2ncc(C(F)(F)F)cc2Cl)CC1	0.15	189*	i	i	i	i
CCOC(=O)c1ccc(NC(=O)Oc2ccccc2)cc1	-0.22	i	i	i	i	i
Cc1ccccc1Nc1nc(-c2sc(NC(=O)c3ccc([N+](=O)[O-])cc3)nc2C)cs1	1.5	i	i	i	i	i
Cc1c(NC(=O)c2cc(-c3ccccc3O)on2)c(=O)n(-c2ccccc2)n1C	-0.98	i	i	i	i	i
CCOC(=O)c1c(NC(=O)C2CC(Cl)=CCC2C(=O)O)sc2c1CCCCC2 (centres undefined)	0.49	i	i	i	-6*	i
O=C(Nc1ccn(-c2ccccc2)n1)c1ccccc1Br	0.97	i	i	i	i	i
OCC1(CCOc2ccccc2)CCN(Cc2cc(Cl)ccc2O)CC1	-4.6*	i	i	i	i	i
COc1cc(/C=C2\C(=N)N3N=CSC3=NC2=O)ccc1OS(=O)(=O)c1ccccc1	-2.3	i	i	i	i	i
COc1cccc(CNc2cc(CSc3ccc(Cl)cc3)nc(C)n2)c1	-7.7*	i	i	i	i	i
Cc1cc(C(F)(F)F)n2nc(-c3cccs3)cc2n1	-0.46	i	i	i	i	i
O=C(c1ccc(OC2CCN(CCCc3ccccc3)CC2)cc1)N1CCCC1	-5.9*	i	i	i	i	i
COc1ccccc1CNC(=O)C1CC2Cn3c(nc4cc(C)c(C)cc43)C2N1C (centres undefined)	-1.3	i	i	i	i	i
CC1CC(C)CN(S(=O)(=O)N2CCCC(C(=O)NCc3ccccc3Cl)C2)C1 (centres undefined)	1.3	i	i	i	i	i
O=C(Oc1ccc(/C=N/O)cc1)c1ccccc1	-5.6*	i	i	i	i	i
COc1ccc(/C(C)=N/NC(=O)CNC(=O)/C=C/c2ccccc2OC)cc1	-3.3	i	i	i	i	i
Oc1ccc(Nc2ccnc3cc(Cl)ccc23)cc1	1.8	i	i	i	i	i
COc1ccc(C(=O)NC(=S)NNC(=O)Cc2cccs2)cc1	0.24	49*	i	i	i	i
CC(C)OC(=O)c1ccccc1C(=O)c1ccc(N)c([N+](=O)[O-])c1	-5.3*	i	i	i	i	i
CN(C)C(CNC(=O)/C=C/c1cccc(Cl)c1)c1ccccc1 (centres undefined)	-0.64	199*	i	i	i	i
O=C(COC(=O)c1cc[n+]([O-])cc1)Nc1ccc(Cl)cc1C(F)(F)F	1.1	i	i	i	i	i
